Calls of active or inactive are those of the source. The rule behind the calls is not given here.
Experiments:
Format in all cases: cell-based
[1] = species: Homo sapiens; assay: Agonist activity at full-length human PPARgamma/RXR expressed in HEK293T cells at 20 uM after 14 to 16 hrs by dual-glo luciferase reporter gene assay relative to untreated control
Outline: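 RXR:PPARγ heterodimer reporter assay in HEK293T cells with test compound alone. Mean relative activation is taken versus 0.1% DMSO, from three independent experiments each run in duplicate.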

[2] = Agonist activity at full-length human RXR/LXR expressed in HEK293T cells at 20 uM after 14 to 16 hrs in presence of 1 uM T0901317 by dual-glo luciferase reporter gene assay relative to T0901317; conditions: HEK-293T, read-out: Activity
Outline: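 Synergy format: the test compound was co-applied with the partner-receptor reference agonist at 1 μM, either T0901317 (RXR:LXR) or rosiglitazone (RXR:PPARγ). Relative synergistic activation was derived from three independent experiments, each in duplicate; mean reported.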

[3] = Agonist activity at full-length human RXR/LXR expressed in HEK293T cells at 20 uM after 14 to 16 hrs by dual-glo luciferase reporter gene assay relative to untreated control; conditions: HEK-293T, read-out: Activity
Outline: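 RXR:LXR or RXR:PPARγ heterodimer reporter assay with test compound alone. Activation expressed relative to 0.1% DMSO vehicle. Three independent experiments, each in duplicate; mean reported.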

[4] = species: Homo sapiens; assay: Agonist activity at full-length human PPARgamma/RXR expressed in HEK293T cells at 20 uM after 14 to 16 hrs in presence of 1 uM rosiglitazone by dual-glo luciferase reporter gene assay relative to rosiglitazone
Outline: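 RXR:PPARγ heterodimer reporter assay run with reference PPARγ agonist rosiglitazone (1 μM) co-applied. Read-out is mean relative synergistic activation, from three independent experiments each run in duplicate.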

[5] = target: T1, Retinoic acid receptor alpha (Homo sapiens) (UniProt P10276); assay: Agonist activity at Gal4-LBD fused RARalpha (unknown origin) expressed in HEK293T cells at 20 uM after 14 to 16 hrs by dual-Glo luciferase assay
T1 sequence (whole entry): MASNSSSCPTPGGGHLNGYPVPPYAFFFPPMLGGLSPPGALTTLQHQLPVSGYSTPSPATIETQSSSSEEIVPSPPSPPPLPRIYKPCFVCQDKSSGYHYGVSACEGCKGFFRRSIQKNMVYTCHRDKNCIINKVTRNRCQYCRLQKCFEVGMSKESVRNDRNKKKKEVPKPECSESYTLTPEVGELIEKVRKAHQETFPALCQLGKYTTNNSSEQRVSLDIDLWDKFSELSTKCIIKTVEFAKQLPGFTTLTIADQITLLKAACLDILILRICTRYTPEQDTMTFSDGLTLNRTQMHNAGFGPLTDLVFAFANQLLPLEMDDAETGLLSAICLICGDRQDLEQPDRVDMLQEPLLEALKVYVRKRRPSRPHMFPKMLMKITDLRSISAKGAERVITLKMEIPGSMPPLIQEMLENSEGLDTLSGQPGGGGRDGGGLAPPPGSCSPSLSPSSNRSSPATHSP
Outline: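 Gal4-hybrid reporter gene selectivity panel of related nuclear receptors (PPARα/β/γ, RARα/β/γ) in HEK293T cells. Activity is read as mean fold activation versus 0.1% DMSO vehicle, n ≥ 2.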

[6] = target: T2, Retinoic acid receptor RXR-alpha (Homo sapiens) (UniProt P19793); assay: Agonist activity at Gal4-LBD fused RXRalpha (unknown origin) expressed in HEK293T cells at 10 uM after 14 to 16 hrs by dual-Glo luciferase assay
T2 sequence (whole entry): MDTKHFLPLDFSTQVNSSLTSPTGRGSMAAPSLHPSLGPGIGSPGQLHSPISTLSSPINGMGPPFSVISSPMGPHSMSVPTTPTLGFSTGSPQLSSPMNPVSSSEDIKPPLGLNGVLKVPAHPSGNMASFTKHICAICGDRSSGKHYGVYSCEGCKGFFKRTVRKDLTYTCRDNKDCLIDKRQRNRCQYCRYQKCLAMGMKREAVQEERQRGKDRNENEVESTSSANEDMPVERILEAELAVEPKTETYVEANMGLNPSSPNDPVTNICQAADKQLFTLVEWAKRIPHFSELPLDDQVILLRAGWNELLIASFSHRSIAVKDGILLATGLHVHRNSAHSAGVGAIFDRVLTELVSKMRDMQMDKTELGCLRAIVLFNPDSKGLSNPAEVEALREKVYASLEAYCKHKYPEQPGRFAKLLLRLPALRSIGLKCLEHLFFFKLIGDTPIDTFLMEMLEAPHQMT

Activity [5] | Activity [6] | Compound | Activity [1] [%] | activity at 20 µM [2] [%] | activity at 20 µM [3] [%] | Activity [4] [%]
Active |  | Cc1cc(-c2ccc(C(=O)O)cc2)cc(C(C)(C)C)c1 | 91 | 70 | 87 | 46
 | inactive | Cc1cc(-c2cc(C(C)(C)C)cc(C(C)(C)C)c2)ccc1C(=O)O |  |  |  | 
